# In the library only some 4.6% were active in any assay of this set; here they are far more common.
# PfM18AAP inh: PfM18AAP enzyme inhibition; recombinant PfM18AAP, H-Glu-NHMec fluorogenic cleavage; inhibition, % at 7.35 µM; 290,000 tested, 1.2% active; AID 1822;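 active = inhibition above the campaign mean inhibition over all tested compounds plus 3 SD, cut at about 28% in these data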;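 note: 0% = plate median of test compound wells and 100% = 2 mM ZnCl2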
# Rtt109 HAT inh: C. albicans Rtt109 histone acetyltransferase inhibition; purified Rtt109/Vps75, ThioGlo CoA-SH fluorescence, 4 h; Q5AAJ8; 330,000 tested, 0.16% active; AID 540336; inhibition, % at 34.9 µM;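 active = inhibition of at least 50% in every replicate; inconclusive = best replicate reaches 50% inhibition but some replicates fall short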
# ALR H2O2 inh: inhibitors of human sulfhydryl oxidase ALR. P55789. purified ALR, DTT oxidation, H2O2 HRP-luminol luminescence. inhibition, % (concentration not given with the values). 290,000 tested, 3.8% active. AID 485317;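 active = mean replicate inhibition above about 79%, with every replicate also reaching it, limit read from the data; inconclusive = only one of the two criteria met; inactive = mean below limit and not every replicate reaching it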
# Target sequence (P55789 whole entry, looked up): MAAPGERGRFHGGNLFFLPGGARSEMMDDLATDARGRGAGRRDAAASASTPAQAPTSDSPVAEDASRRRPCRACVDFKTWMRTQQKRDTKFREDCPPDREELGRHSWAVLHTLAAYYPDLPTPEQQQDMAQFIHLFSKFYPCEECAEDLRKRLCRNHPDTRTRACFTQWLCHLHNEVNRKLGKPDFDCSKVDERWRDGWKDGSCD
# FAS TE block: blocks the thioesterase domain of human fatty acid synthase | P49327 | recombinant FAS-TE, OMFH fluorogenic substrate, fluorescence endpoint | inhibition, % at 15 µM | 360,000 tested, 0.67% active | AID 602261;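 active = compounds whose normalised, plate-corrected inhibition of enzyme fluorescence in the single-dose primary screen is 50% or more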;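 note: 0% = DMSO with enzyme and 100% = substrate without enzyme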
# UCH37 inh: human UCH37 deubiquitinating enzyme inhibition | 330,000 tested, 0.33% active | inhibition, % (no concentration beside the values) | AID 588478 | Q9Y5K5 | purified proteasome/UCH37, Ub-AMC cleavage fluorescence;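 active = mean inhibition over replicate wells above about 20%, limit read from the data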;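 note: 0% = compound-free wells with enzyme and 100% = wells lacking proteasome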
# Target sequence (Q9Y5K5 whole entry, looked up): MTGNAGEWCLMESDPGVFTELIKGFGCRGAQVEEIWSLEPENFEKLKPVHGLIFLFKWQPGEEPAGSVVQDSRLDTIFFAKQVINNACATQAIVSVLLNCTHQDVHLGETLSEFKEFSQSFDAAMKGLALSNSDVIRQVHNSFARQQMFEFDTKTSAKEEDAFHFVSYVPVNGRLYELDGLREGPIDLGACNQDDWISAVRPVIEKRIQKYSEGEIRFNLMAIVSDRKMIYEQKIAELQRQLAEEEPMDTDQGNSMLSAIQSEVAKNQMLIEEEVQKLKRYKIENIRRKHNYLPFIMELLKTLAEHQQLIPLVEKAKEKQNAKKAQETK
#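 Signal – fluorescence, ex 355 nm, em 460 nm · System – Proteasome-bound UCH37 · Input – 0.15 nM proteasome as dispensed · Timing – 30 min preincubation with enzyme, 25 min cleavage at room temperature · Read-out basis – percent inhibition of cleavage signal versus uninhibited and no-proteasome wells · Medium – Tris-HCl pH 7.4 with ATP-MgCl2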
# HDAC3 inhib: inhibitors of human histone deacetylase 3; recombinant HDAC3, fluorogenic peptide/trypsin coupled, fluorescence; AID 2718; 320,000 tested, 0.15% active; inhibition, % at 8.3 µM; O15379; in the data active = inhibition above about 26%, passing the limit was not always enough; inconclusive = no clear call, values can overlap the other calls
# * marks the source's active call; other numbers are inactive results; ? = inconclusive; · = no result shown.
SMILES,PfM18AAP inh,Rtt109 HAT inh,ALR H2O2 inh,FAS TE block,UCH37 inh,HDAC3 inhib
COc1ccc(-c2nc(CS(=O)CC(=O)NCCC3=CCCCC3)c(C)o2)cc1 (centres undefined),-10.2,-8.2,99.2*,0.0,5.8,-8.8
CC(=NNC(=O)c1ccc([N+](=O)[O-])c(C)c1)c1ccccc1Cl,·,·,·,·,-1.4,·
CN(C)S(=O)(=O)c1ccc(C(=O)N2CCN=C2SCc2cccnc2)cc1,24.4,-5.4,98.8*,-3.9,2.2,-8.6
COc1ccccc1CCC(=O)Oc1ccccc1C#N,8.2,-6.0,84.9*,7.3,3.4,11.7
COC(=O)CSc1nc2sc3c(c2c(=O)n1-c1ccc(OC)cc1)CCN(C)C3,15.6,0.0,·,-6.7,3.0,·
COc1ccccc1C(=O)N/N=C/c1ccc2c(c1)OCO2,-5.1,0.3,-5.1,-2.0,·,5.1
Nc1nnc(SCC(=O)Nc2cc(S(=O)(=O)N3CCOCC3)ccc2N2CCCC2)s1,·,1.3,-4.6,-7.0,4.8,-0.7
CCN(CCNC(=O)CN1CCN(Cc2ccc(Cl)cc2)C1=O)c1ccccc1,23.9,7.5,98.3*,3.3,2.8,0.1
Cc1sc2nc(CSc3ccc([N+](=O)[O-])cc3)[nH]c(=O)c2c1C,7.1,·,99.3*,·,2.2,-1.0
COC(=O)c1c(-c2ccc(C(C)(C)C)cc2)csc1NC(=O)C1C2CCC(O2)C1C(=O)O (centres undefined),28.2*,-8.6,35.6,-2.2,-0.5,11.6
CC(C)(C)c1ccc(C(=O)NC(=S)NNC(=O)COc2ccccc2)cc1,6.0,1.8,98.8*,1.4,5.6,6.7
CC(=NN=C(N)N)c1ccc(Cl)c(Cl)c1,·,·,·,·,11.8,·
COc1cccc2c1OC(=NO)C(C(=O)Nc1ccc(C)cc1)C2 (centres undefined),·,·,·,·,2.4,·
CC(C)(C)c1ccc(C(=O)NC(=S)NNC(=O)c2cccs2)cc1,8.7,-2.8,98.2*,-2.2,1.2,7.5
O=C(CCc1ccccc1)NCC(c1ccco1)N1CCc2ccccc21 (centres undefined),·,2.9,98.1*,8.6,1.7,3.2
O=C(C[n+]1cccc(C=NO)c1)N(Cc1ccccc1)Cc1ccccc1,·,·,·,·,1.0,·
Cc1[nH]n(-c2ccccc2)c(=O)c1C=NO,·,·,·,·,2.2,·
O=C(CNCc1ccco1)Nc1ccc(N2CCCCCC2)cc1,5.5,1.7,98.9*,3.3,3.2,-8.7
Fc1ccc(C=NNC(=S)Nc2ccc(Cl)cc2)cc1F,·,·,·,·,6.3,·
C/C(CC1CC(COCC(C)C)OC1=O)=N\Nc1nc(-c2ccccc2)cs1 (centres undefined),12.6,9.0,97.7*,0.7,·,9.3
O=C(NN=Cc1ccccc1)c1ccc(N2CCCC2=O)cc1,·,·,·,·,4.8,·
O=[N+]([O-])c1ccc(-c2cn3nc(-c4ccccc4)c(-c4ccccc4)nc3n2)cc1,30.4*,·,-6.5,23.7,-68.7,1.5
O=C(O)c1cc(O)ccc1NC(=O)C(c1ccccc1)c1ccccc1,5.6,-8.5,95.4*,-5.5,0.4,-6.4
ON=Cc1cc(Br)cs1,·,·,·,·,6.1,·
COc1ccc(C2c3c(c(C)c(C)oc3=O)Oc3c(C)c(C)oc(=O)c32)cc1,·,-1.9,-0.9,4.6,-0.3,-2.2
SMILES,PfM18AAP inh,Rtt109 HAT inh,ALR H2O2 inh,FAS TE block,UCH37 inh,HDAC3 inhib
O=C(CN1C(=O)S/C(=C\C=C\c2ccccc2)C1=O)Nc1ccc(C(=O)O)cc1,27.1,32.1,98.4*,4.5,15.8,-2.0
COc1cc(CNc2ncc(-c3ccc(Br)cc3)n2C)cc(OC)c1OC,18.7,-4.9,90.7*,-0.5,7.0,17.1
CCOc1cc(/C=N/NC(=O)CSc2nncn2C)ccc1OCc1cccc(C)c1,-8.0,50.3*,·,-5.8,·,·
CS(=O)(=O)c1ccc(C(=O)OC2CCOC2=O)cc1[N+](=O)[O-] (centres undefined),-2.9,-1.6,94.3*,0.4,6.8,-5.8
CCOC(=O)C(=O)NNc1ccc(Cl)cc1,-4.8,2.4,100.3*,-8.8,-1.0,-4.9
COc1cccc(N2CCN(C(=O)CCC(=O)N3CCOc4ccc(C)cc43)CC2)c1,12.5,-3.4,88.8*,3.3,7.3,4.1
O=C(CC1(O)C(=O)N(C/C=C/c2ccccc2)c2ccccc21)c1ccccn1 (centres undefined),31.6*,5.4,-19.7,4.0,2.7,3.4
CCCCNC(=O)N(O)C1N(N=Cc2ccc(N(C)C)cc2)C(=S)SC1(C)C (centres undefined),·,·,·,·,1.2,·
NC1=NC(=O)/C(=C/c2ccc(OCC(=O)O)cc2)S1,6.5,7.2,-18.9,-8.8,9.5,7.5
COCCCNC(=S)Nc1ccc(N2CCCCC2)cc1,2.9,0.9,97.5*,-0.8,5.2,5.9
CCOC(=O)c1c(CSc2ccc(C)cc2)n(C)c2cc(Br)c(O)c(CN(C)C)c12,2.4,?,?,-46.2,6.5,6.0
CCOc1cc(/C=N/NC(=O)C2CCCC2)ccc1O,-16.6,-1.3,99.2*,-3.8,·,9.2
O=c1nc(N/N=C/c2ccccn2)cn[nH]1,48.8*,-0.6,·,-4.0,·,7.6
O=C(Nc1ccc(NC(=O)c2cccs2)cc1)c1ccc(Br)o1,3.2,-7.8,0.4,-1.2,·,10.4
Nc1nc(-c2ccco2)nn1C(=O)c1ccccc1Cl,-5.6,-6.7,·,-2.7,4.9,·
COc1ccc(N2CCN(CCNC(=O)C3CC(=O)N(C4CCCC4)C3)CC2)cc1 (centres undefined),8.4,-2.6,86.1*,-8.1,4.0,0.5
O=C(O)c1ccccc1/C=N/n1c(C2CCCCC2)n[nH]c1=S,12.1,0.6,97.7*,-5.3,·,0.7
Cc1ccc(C)c(NNC(=O)C(=O)NNc2cc(C)ccc2C)c1,6.4,·,1.6,-7.6,5.9,-4.0
Nc1ccc2oc(-c3ccc4nc[nH]c4c3)nc2c1,-6.5,-8.1,·,-9.9,-65.3,-5.9
Fc1ccc(C=Nn2c(COc3ccccc3)n[nH]c2=S)cc1,·,·,·,·,3.6,·
CC(=NNC(=O)COc1cc(C)cc(C)c1)c1ccc(N2CCOCC2)cc1,·,·,·,·,-3.6,·
CC(=NNC(=O)CN1CCN(Cc2ccccc2)CC1)c1ccncc1,·,·,·,·,-0.9,·
COc1ccc(C=NN2CCOCC2)cc1Cn1cc([N+](=O)[O-])cn1,·,·,·,·,1.7,·
COc1cc(C=NNC(=O)c2ccncc2)ccc1OC(=O)c1cc(OC)c(OC)c(OC)c1,·,·,·,·,2.0,·
O=[N+]([O-])c1cccnc1Oc1cc(Cl)c(Cl)cc1Cl,·,·,·,27.6,·,·
SMILES,PfM18AAP inh,Rtt109 HAT inh,ALR H2O2 inh,FAS TE block,UCH37 inh,HDAC3 inhib
O=C(CSc1nc(O)cc(=O)n1C1CCCC1)Nc1cccc(Cl)c1Cl,-13.1,-1.6,99.1*,0.8,8.8,1.0
Cc1ccc(NC(=O)CSc2nnc(CNC(=O)c3c(F)cccc3Cl)o2)cc1,1.3,-7.5,98.4*,-3.5,-0.1,6.1
COc1cc(C=NNC(=O)C(NC(=O)c2ccccc2)c2n[nH]c(=O)c3ccccc23)ccc1OCC(N)=O (centres undefined),·,·,·,·,1.4,·
COC(C/C=C\C(=O)COCc1ccccc1)OC,·,·,·,·,·,-1.3
Cc1cc(C(=O)N2CCN(c3ccc(F)cc3)CC2)on1,-1.1,-2.1,96.6*,-3.4,6.3,-8.8
O=C(Cn1ccc(C(F)(F)F)n1)NN=Cc1ccc2c(c1)OCO2,·,·,·,·,0.4,·
CCOc1cc(/C=N/Nc2nc(-c3cccs3)c(NC(C)=O)s2)ccc1O,20.8,5.2,95.4*,2.7,·,12.0
